FN deposit inh – inhibitors of fibronectin matrix deposition, primary screen, AH1F cells, Alexa488-fibronectin fluorescence, plate reader; hit rate 0.086% among 350,000; AID 743247, 2014; AH1F fibroblasts, overnight; inhibition, % at 12.6 µM;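 active means mean inhibition across replicates of 30% or more, regardless of how many single replicates reach that level; inconclusive means mean under 30% yet at least half of replicates reach 30%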
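Material: AH1F fibroblasts assembling fluorescent fibronectin matrix; amount: 10000 AH1F cells/well; medium: DMEM, 2% serum; reagent: Alexa488-fibronectin, 24 nM final in well; dosing: single compound dose, delivered by pin transfer; incubation: 1 h adhesion, overnight exposure; detection: fluorescence after three HBSS washes, excitation 485 nm, emission 525 nm; measure: fibronectin deposition inhibition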
PAX8 reporter – inhibitors of PAX8-driven TPO luciferase reporter, primary screen, RMG-I cells, single concentration. SteadyGlo, 24 h. inhibition, % at 12.6 µM. hit rate 1.2% among 360,000;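 active means mean replicate inhibition at least 60% with every replicate also reaching 60%; inconclusive means only one of the two criteria is met; inactive means mean below 60% and not all replicates reaching 60%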;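 further: luciferase light reporting Pax8 driven TPO promoter activity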
EBV LMP1 NFkB – EBV LMP1-driven NF-kappaB luciferase reporter inhibitors, primary screen, cell-based, luminescence, single point | LMP1-induced NF-kappaB luciferase reporter cells | inhibition, % at 12.5 µM | hit rate 0.69% among 350,000; in the data active means inhibition above about 41%; inconclusive means no clear call, values can overlap the other calls
EWS-Fli inh – EWS/Fli-driven NR0B1 reporter inhibitors, primary screen, A673 cells, NR0B1 luciferase, luminescence, MLPCN library | inhibition, % at 12.6 µM | hit rate 0.67% among 350,000 | viability-normalised;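 active means mean inhibition of at least 50% after viability correction, with every replicate also passing that limit; inconclusive means mean reaches 50% but only one of two replicates passes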;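 further: firefly luciferase signal divided by Alamar Blue viability fluorescence both relative to DMSO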
Shn3 inh set2 – reduction of Shn3 3'UTR firefly luciferase signal, primary screen, Schnurri-3 inhibitor project, cell-based, Clone20 osteoblasts, set 2 | hit rate 0.52% among 360,000 | inhibition, % at 12.5 µM | Clone20 osteoblast Shn3 3'UTR firefly luciferase, 24 h | AID 588674, 2011;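 active means mean inhibition of at least 75% with every replicate also reaching 75%; inconclusive means mean inhibition at least 75% but some replicate below; inactive means mean inhibition below 75%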
aSyn UTR inh – MLPCN primary screen, SNCA 5' untranslated region | alpha-synuclein 5'UTR reporter, inhibitor activity | hit rate 0.82% among 300,000 | inhibition, % (tested at 7.5 µM); in the data active means inhibition above about 60%; inconclusive means no clear call, values can overlap the other calls;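 further: H4 neuroglioblastoma cells stably carrying SNCA 5'UTR luciferase fusion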
Of the large screens only hits and unclear results are named; the others gave an inactive call. In the library only some 2.1% were active in any assay of this set; here they are far more common.

CCN1CCC(O)(/C=C/c2ccc(C(C)C)cc2)C(C(=O)/C=C/c2ccc(C(C)C)cc2)C1 (stereo unspecified)	PAX8 reporter 64, EWS-Fli inh 56 (no result: aSyn UTR inh)
COc1ccc(C(C)(O)c2nc(-c3ccc(F)cc3OC)cs2)cc1 (stereo unspecified)	EWS-Fli inh 58 (no result: EBV LMP1 NFkB, aSyn UTR inh)
CO[C@@H]1CN(C)C(=O)c2ccc(NC(=O)Nc3cccc(F)c3)cc2OC[C@@H](C)N(C(=O)C2CC2)C[C@H]1C	none (no result: PAX8 reporter, EBV LMP1 NFkB, Shn3 inh set2, aSyn UTR inh)
O=C(N/N=C/c1ccccc1)c1[nH]c2ccc(Br)cc2c1-c1ccccc1	EWS-Fli inh 75.8
C[C@H](NC(=O)[C@H]1[C@H](CO)[C@H]2Cn3c(ccc(C4=CCCC4)c3=O)[C@H]2N1C)c1ccccc1	none (no result: FN deposit inh, PAX8 reporter, EBV LMP1 NFkB, Shn3 inh set2, aSyn UTR inh)
C[C@@H]1CN([C@@H](C)CO)C(=O)c2cc(C#CC3(O)CCCC3)cnc2O[C@@H]1CN(C)Cc1ccccn1	none (no result: FN deposit inh, EBV LMP1 NFkB, Shn3 inh set2, aSyn UTR inh)
COc1ccc(/C=C2\CN(Cc3ccccc3)C/C(=C\c3ccc(OC)cc3OC)C2=O)c(OC)c1	PAX8 reporter 93 (no result: EWS-Fli inh)
NC(c1csc(NC(=O)Nc2ccc(OC(F)(F)F)cc2)n1)C1CCCCC1 (stereo unspecified)	EWS-Fli inh 55 (no result: EBV LMP1 NFkB, aSyn UTR inh)
O=C(CCc1ccncc1)NC1CCCc2c1cnn2-c1cc(F)cc(F)c1 (stereo unspecified)	aSyn UTR inh 79 (no result: FN deposit inh, PAX8 reporter, EWS-Fli inh)
c1ccc2c(-c3csc(-c4ccncc4)n3)c[nH]c2c1	FN deposit inh 32.8
O=C(CCn1c(=O)oc2ccccc21)Nc1nc2ccccc2s1	none
CCCC#Cc1cnc2c(c1)C(=O)N([C@@H](C)CO)C[C@@H](C)[C@H](CN(C)C(=O)Nc1ccccc1F)O2	none (no result: FN deposit inh, PAX8 reporter, EBV LMP1 NFkB, Shn3 inh set2, aSyn UTR inh)
COc1ccc(-c2csc(C(C)(O)c3ccc(OC)cc3)n2)cc1 (stereo unspecified)	none (no result: EBV LMP1 NFkB, aSyn UTR inh)
O=C(Oc1c(-c2ccccc2)oc2ccccc2c1=O)c1ccccc1	none (no result: PAX8 reporter, EWS-Fli inh)
C=CCn1c(C)c(/C=C/c2cc[n+](C)cc2)c2ccccc21	none
O=C(C#Cc1ccccc1)c1ccco1	PAX8 reporter 124, EWS-Fli inh 64, Shn3 inh set2 95
C[C@@H]1CN([C@H](C)CO)C(=O)c2cc(NC(=O)c3ccccc3)ccc2O[C@@H](C)CCCCO[C@@H]1CN(C)C(=O)Nc1cccc2ccccc12	none (no result: EBV LMP1 NFkB, Shn3 inh set2, aSyn UTR inh)
C=CCCc1ccc(C#N)c(SCc2c(C(=O)OCC)c3cc(OC(C)=O)c(Br)cc3n2C)n1	Shn3 inh set2 89 (no result: FN deposit inh, PAX8 reporter, EWS-Fli inh)
Clc1cccc(CN2CCCCCC2)c1	EBV LMP1 NFkB 80.2
CCn1cc(/C=C/c2cc[n+](C)cc2)c2ccccc21	PAX8 reporter 77
O=C(NC1CCCCCC1)c1c2c(nc3ccccc13)CCN(Cc1ccccc1)C2	none (no result: EWS-Fli inh)
CCC(=O)N(C1=C(NC(C)C)C(=O)c2ccccc2C1=O)C(C)C	none
C[C@H](CO)N1C[C@H](C)[C@@H](CN(C)CC2CCCCC2)Oc2c(NC(=O)CCCCCC(=O)Nc3ccccc3N)cccc2C1=O	PAX8 reporter 81.3 (no result: EBV LMP1 NFkB, EWS-Fli inh, Shn3 inh set2, aSyn UTR inh)
CC(C)(C)OC(=O)NCc1ccc(CNC(=O)c2nc[nH]c2C(=O)NCc2ccc(CNC(=O)OC(C)(C)C)cc2)cc1	Shn3 inh set2 86.8 (no result: aSyn UTR inh)
Cc1oc2ccc(O)cc2c1C(=O)c1ccc(Br)cc1	FN deposit inh 34.3
C[C@H]1CN([C@@H](C)CO)C(=O)c2cc(NC(=O)CCCN(C)C)ccc2O[C@@H]1CN(C)Cc1ccc(Oc2ccccc2)cc1	none (no result: FN deposit inh, EBV LMP1 NFkB, EWS-Fli inh, Shn3 inh set2, aSyn UTR inh)
c1ccc(CC2CCN(c3ncnc4sccc34)CC2)cc1	Shn3 inh set2 90.3
COc1ccccc1/C=C/CN1CCC(n2nccc2NC(=O)CCc2ccccc2)CC1	Shn3 inh set2 86 (no result: EWS-Fli inh)
CCOC(=O)c1c(CSc2nc(C)cc(C)c2C#N)n(C)c2cc(Br)c(OC(C)=O)cc12	EBV LMP1 NFkB 50
CCN(CC)c1ccc2c(-c3ccc(S(=O)(=O)O)cc3S(=O)(=O)[O-])c3ccc(=[N+](CC)CC)cc-3oc2c1	aSyn UTR inh 80 (no result: FN deposit inh, PAX8 reporter, EWS-Fli inh)
CCOC(=O)C1(Cc2ccccc2)CCCN(CCO)C1 (stereo unspecified)	none
COC(=O)c1ccc(/C=C/c2nc3ccccc3c(=O)[nH]2)cc1	none
O=C(C1CCCC1)N1C[C@@H]2N[C@H](C1)C2c1ccc(-c2cccc(F)c2)cc1 (stereo partly specified)	none (no result: PAX8 reporter, EBV LMP1 NFkB, Shn3 inh set2, aSyn UTR inh)
CCNC(=O)C[C@@H]1CC[C@@H]2[C@H](COC[C@@H](O)CN2C(=O)Nc2ccc(C(F)(F)F)cc2)O1	none (no result: EBV LMP1 NFkB, Shn3 inh set2, aSyn UTR inh)
O=C(N/N=C/c1ccc2ncccc2c1)c1cc(-c2cccs2)nc2ccccc12	none

Compound activity from PubChem BioAssay.
